From ChEMBL document CHEMBL3872267, “Design and synthesis of phosphoryl-substituted diphenylpyrimidines (Pho-DPPYs) as potent Bruton's tyrosine kinase (BTK) inhibitors: Targeted treatment of B lymphoblastic leukemia cell lines” (Bioorg Med Chem, 2017)

Assays:
Ramos [1] = experiment: Induction of apoptosis in human Ramos cells assessed as necrotic cells at 5 uM measured after 48 hrs by Annexin V-FITC/propidium iodide based flow cytometry (reference value: 0.2 %); assay type: functional
Method in brief: (§1)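 Ramos cells at 1–5 × 10⁵ cells/well were treated for 48 h in medium with 5% FBS, with a DMSO solvent control. They were […], stained with Annexin V-FITC/propidium iodide, and analysed by flow cytometry.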

[2] = Antiproliferative activity against human Raji cells measured after 48 hrs by CCK-8 assay; assay type: functional, cell-based
Method in brief: (§2)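 Cells seeded at 2000–3000 cells/well and kept one day at 37 °C, 5% CO₂ in RPMI1640 with 10% FBS. Viability was read by CCK-8 absorbance at 450 nm, and seeding was adjusted to give 0.5–1.2 absorbance. IC50 was derived by curve fitting.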

[3] = Cell cycle arrest in human Ramos cells assessed as accumulation at S phase at 1 uM measured after 48 hrs by propidium iodide based flow cytometry (reference value: 55.07 %); assay type: functional
Method in brief: (§3)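 Ramos cells at about 2 × 10⁵ cells/well were treated for 48 h, then fixed overnight in 70% ethanol at 4 °C. After a PBS wash they were stained with propidium iodide for 10 min under subdued light. Cell-cycle phase distribution was determined by flow cytometry.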

[4] = Cell cycle arrest in human Ramos cells assessed as accumulation at G0/G1 phase at 10 uM measured after 48 hrs by propidium iodide based flow cytometry (reference value: 39.95 %); assay type: functional; method in brief: as §3
[5] = Cell cycle arrest in human Ramos cells assessed as accumulation at G0/G1 phase at 5 uM measured after 48 hrs by propidium iodide based flow cytometry (reference value: 39.95 %); assay type: functional; method in brief: as §3
Ramos [6] = experiment: Induction of apoptosis in human Ramos cells assessed as late apoptotic cells at 5 uM measured after 48 hrs by Annexin V-FITC/propidium iodide based flow cytometry relative to control; assay type: functional; method in brief: as §1
[7] = Cell cycle arrest in human Ramos cells assessed as accumulation at G2/M phase at 1 uM measured after 48 hrs by propidium iodide based flow cytometry (reference value: 4.98 %); assay type: functional; method in brief: as §3
[8] = Cell cycle arrest in human Ramos cells assessed as accumulation at S phase at 10 uM measured after 48 hrs by propidium iodide based flow cytometry (reference value: 55.07 %); assay type: functional; method in brief: as §3
[9] = Cell cycle arrest in human Ramos cells assessed as accumulation at G2/M phase at 5 uM measured after 48 hrs by propidium iodide based flow cytometry (reference value: 4.98 %); assay type: functional; method in brief: as §3
Ramos [10] = experiment: Induction of apoptosis in human Ramos cells assessed as early apoptotic cells at 1 uM measured after 48 hrs by Annexin V-FITC/propidium iodide based flow cytometry relative to control; assay type: functional; method in brief: as §1
Ramos [11] = experiment: Induction of apoptosis in human Ramos cells assessed as late apoptotic cells at 1 uM measured after 48 hrs by Annexin V-FITC/propidium iodide based flow cytometry relative to control; assay type: functional; method in brief: as §1
[12] = Cell cycle arrest in human Ramos cells assessed as accumulation at S phase at 5 uM measured after 48 hrs by propidium iodide based flow cytometry (reference value: 55.07 %); assay type: functional; method in brief: as §3
Ramos [13] = experiment: Induction of apoptosis in human Ramos cells assessed as necrotic cells at 1 uM measured after 48 hrs by Annexin V-FITC/propidium iodide based flow cytometry (reference value: 0.2 %); assay type: functional; method in brief: as §1
[14] = Cell cycle arrest in human Ramos cells assessed as accumulation at G0/G1 phase at 1 uM measured after 48 hrs by propidium iodide based flow cytometry (reference value: 39.95 %); assay type: functional; method in brief: as §3
Ramos [15] = experiment: Induction of apoptosis in human Ramos cells assessed as viable cells at 1 uM measured after 48 hrs by Annexin V-FITC/propidium iodide based flow cytometry relative to control; assay type: functional; conditions: read-out: Activity; method in brief: as §1
Ramos [16] = experiment: Induction of apoptosis in human Ramos cells assessed as early apoptotic cells at 5 uM measured after 48 hrs by Annexin V-FITC/propidium iodide based flow cytometry relative to control; assay type: functional; method in brief: as §1
[17] = Antiproliferative activity against human Ramos cells measured after 48 hrs by CCK-8 assay; assay type: functional, cell-based; method in brief: as §2
[18] = Cell cycle arrest in human Ramos cells assessed as accumulation at G2/M phase at 10 uM measured after 48 hrs by propidium iodide based flow cytometry (reference value: 4.98 %); assay type: functional; method in brief: as §3
Ramos [19] = experiment: Induction of apoptosis in human Ramos cells assessed as viable cells at 5 uM measured after 48 hrs by Annexin V-FITC/propidium iodide based flow cytometry relative to control; assay type: functional; conditions: read-out: Activity; method in brief: as §1
[20] = target: Tyrosine-protein kinase BTK (Homo sapiens, UniProt Q06187); experiment: Inhibition of human recombinant full-length N-terminal His-tagged BTK expressed in baculovirus infected Sf9 insect cells measured after 60 mins by ADP-Glo kinase assay
Tyrosine-protein kinase BTK, sequence (Q06187 whole entry): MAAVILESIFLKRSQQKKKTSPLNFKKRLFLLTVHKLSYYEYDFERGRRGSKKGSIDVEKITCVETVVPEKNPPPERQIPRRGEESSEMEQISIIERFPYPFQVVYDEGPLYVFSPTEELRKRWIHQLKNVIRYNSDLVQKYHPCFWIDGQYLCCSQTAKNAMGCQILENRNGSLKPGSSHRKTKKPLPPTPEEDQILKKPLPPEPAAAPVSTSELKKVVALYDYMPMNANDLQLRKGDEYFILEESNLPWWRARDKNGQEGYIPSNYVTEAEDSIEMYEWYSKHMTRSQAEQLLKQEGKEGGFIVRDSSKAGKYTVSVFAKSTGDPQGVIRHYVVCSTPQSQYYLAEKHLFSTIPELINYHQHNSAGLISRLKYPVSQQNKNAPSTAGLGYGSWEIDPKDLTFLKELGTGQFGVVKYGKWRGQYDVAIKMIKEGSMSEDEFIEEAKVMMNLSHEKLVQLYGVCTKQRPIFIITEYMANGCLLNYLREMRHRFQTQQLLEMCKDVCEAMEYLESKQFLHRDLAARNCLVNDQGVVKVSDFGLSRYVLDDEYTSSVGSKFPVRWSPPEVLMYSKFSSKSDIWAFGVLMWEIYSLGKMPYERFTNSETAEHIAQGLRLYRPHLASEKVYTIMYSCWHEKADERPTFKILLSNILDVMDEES

Ramos [21] = experiment: Induction of apoptosis in human Ramos cells assessed as viable cells at 10 uM measured after 48 hrs by Annexin V-FITC/propidium iodide based flow cytometry relative to control; assay type: functional; method in brief: as §1
Ramos [22] = experiment: Induction of apoptosis in human Ramos cells assessed as late apoptotic cells at 10 uM measured after 48 hrs by Annexin V-FITC/propidium iodide based flow cytometry relative to control; assay type: functional; method in brief: as §1
Ramos [23] = experiment: Induction of apoptosis in human Ramos cells assessed as necrotic cells at 10 uM measured after 48 hrs by Annexin V-FITC/propidium iodide based flow cytometry (reference value: 0.2 %); assay type: functional; method in brief: as §1
Ramos [24] = experiment: Induction of apoptosis in human Ramos cells assessed as early apoptotic cells at 10 uM measured after 48 hrs by Annexin V-FITC/propidium iodide based flow cytometry relative to control; assay type: functional; method in brief: as §1

SMILES | IC50 [2] | Activity [4] | Activity [8] | IC50 [17] | Activity [18] | IC50 [20] | also measured
C=CC(=O)Nc1cccc(Nc2nc(Nc3ccc(OCCCP(=O)(OCC)N4CCOCC4)cc3)ncc2Cl)c1 (stereo not drawn) | 6.69 µM | 38% | 50.8% | 3.17 µM | 11.2% | 0.00082 µM | Activity (Ramos [1]): 14.7%; Activity [3]: 55.4%; Activity [5]: 36.4%; Activity (Ramos [6]): 7.5%; Activity [7]: 7.68%; Activity [9]: 9.29%; Activity (Ramos [10]): 27.7%; Activity (Ramos [11]): 5.9%; Activity [12]: 54.3%; Activity (Ramos [13]): 15.6%; Activity [14]: 36.9%; viability at 1 µM (Ramos [15]): 50.9%; Activity (Ramos [16]): 37.6%; viability at 5 µM (Ramos [19]): 40.2%
C=CC(=O)Nc1cccc(Nc2nc(Nc3ccc(OCCOC)cc3)ncc2F)c1 [SPEBRUTINIB] | – | 31% | 47.9% | – | 20.9% | – | viability at 10 µM (Ramos [21]; Homo sapiens, Ramos, 48 h, read-out: Activity): 54.2%; Activity (Ramos [22]): 20.4%; Activity (Ramos [23]): 4.3%; Activity (Ramos [24]): 21.1%
C=CC(=O)Nc1cccc(Nc2nc(Nc3ccc(OCCCP(=O)(OCC)OCC)cc3)ncc2F)c1 | 16.4 µM | – | – | 11.5 µM | – | 0.0216 µM | –
C=CC(=O)Nc1cccc(Nc2nc(Nc3ccc(CP(=O)(OCC)OCC)cc3)ncc2Cl)c1 | 13.5 µM | – | – | 11.7 µM | – | 0.00123 µM | –
C=CC(=O)N1CCC[C@@H](n2nc(-c3ccc(Oc4ccccc4)cc3)c3c(N)ncnc32)C1 [IBRUTINIB] | – | 43.2% | 50.2% | – | 6.57% | – | Activity (Ramos [21]): 52%; Activity (Ramos [23]): 0.1%; Activity (Ramos [24]): 37%
C=CC(=O)Nc1cccc(Nc2nc(Nc3ccc(OCCCP(=O)(OCC)OCC)cc3)ncc2Cl)c1 | 6.07 µM | – | – | 5.4 µM | – | 0.0106 µM | –
C=CC(=O)Nc1cccc(Nc2nc(Nc3ccc(CP(=O)(OCC)OCC)cc3)ncc2F)c1 | 34.9 µM | – | – | 9.36 µM | – | 0.0321 µM | –
C=CC(=O)Nc1cccc(Nc2nc(Nc3ccc(CP(=O)(OCC)N4CCOCC4)cc3)ncc2Cl)c1 (stereo not drawn) | 7.71 µM | – | – | 27.4 µM | – | 0.112 µM | –
